Screening results (PubChem)
Cl transport mod – KCC2 cotransporter modulators, thallium flux, primary screen, cell-based, HEK293 KCC2, FluoZin-2 fluorescence, MLSMR | 2.2% of 190,000 active | Solute carrier family 12 member 5 (Homo sapiens), Q9H2X9 | B-score of Tl+ flux slope (higher = more flux/activation; lower = inhibition) at 10 µM | KCC2 cells, thallium flux FluoZin-2 fluorescence;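 active means thallium flux slope and its plate-corrected score both differing from the plate sample mean at a set confidence after two filtering rounds, in either direction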;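 further: slope of fluorescence scaled to starting intensity during 10 to 20 s after thallium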
PKD1 inh – inhibitors of human PKD1 kinase, biochemical, fluorescence polarization | Serine/threonine-protein kinase D1 (Homo sapiens), Q15139 | PKD1 kinase fluorescence polarization assay | inhibition, % (no concentration beside the values) | 0.056% of 200,000 active | AID 797, 2007; in the data active means inhibition above about 50%
Arbovirus inh – antivirals against arbovirus infection, primary screen, cell-based, full library, 10K replicate subset | arbovirus infection cell-based antiviral screen | inhibition, % at 10 µM | 0.37% of 200,000 active | AID 1251, 2008; in the data active means inhibition above about 30%
Mdm2 ligase inh – MDM2-luciferase reporter signal enhancers, primary screen, MDM2 E3 ligase inhibitor project, cell-based, luminescence, 1536-well; 0.11% of 210,000 active; signal enhancement, % at 5 µM; E3 ubiquitin-protein ligase Mdm2 (Homo sapiens), Q00987; cell-based MDM2 ubiquitination luciferase reporter, 2 h; 0 = plate control, 100 = twice control, blank-subtracted; AID 1230, 2008;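 active means signal enhancement of 30% or more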;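 further: luminescence tracks abundance of the self-degrading MDM2-luciferase fusion protein; higher signal means inhibition of MDM2 E3 ligase activity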
Target sequence (Q00987 whole entry, looked up, the tested form may be a part): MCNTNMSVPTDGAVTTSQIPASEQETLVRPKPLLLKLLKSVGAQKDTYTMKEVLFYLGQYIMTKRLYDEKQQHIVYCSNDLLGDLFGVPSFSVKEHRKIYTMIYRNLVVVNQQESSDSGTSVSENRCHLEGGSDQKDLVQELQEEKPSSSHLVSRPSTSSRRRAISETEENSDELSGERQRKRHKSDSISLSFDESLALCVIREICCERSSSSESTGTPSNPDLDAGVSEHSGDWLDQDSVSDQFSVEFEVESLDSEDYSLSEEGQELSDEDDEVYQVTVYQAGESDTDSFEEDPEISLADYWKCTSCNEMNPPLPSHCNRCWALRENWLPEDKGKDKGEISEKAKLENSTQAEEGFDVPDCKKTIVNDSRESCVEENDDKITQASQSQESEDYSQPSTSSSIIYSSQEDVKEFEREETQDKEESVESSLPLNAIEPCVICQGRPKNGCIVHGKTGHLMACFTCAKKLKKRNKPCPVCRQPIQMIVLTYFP
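Material: stable MDM2–luciferase fusion reporter cells / Quantity: 2000 cells/well / Dosing: single 5 µM compound dose, 0.2% final DMSO / Buffer or medium: DMEM / Schedule: 4 h cell settling then 2 h compound exposure, 37 °C / Detection: luminescence with SteadyLite reagent, 15 min at room temperature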
ROMK primary – ROMK potassium channel modulators, primary screen, cell-based, thallium flux, MLSMR library; Tet-inducible ROMK, thallium flux fluorescence; actives lie on both sides; B-score at 10 µM; 2% of 130,000 active; AID 1918, 2009;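 active means signal ratio slope over the read window, or its plate-corrected B-score, at least 3 SD from the plate mean, either direction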;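 further: B-score of the F/F0 ratio slope over 7 to 12 s after thallium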
m-calpain inh – inhibitors of pig calpain II, primary screen, biochemical, fluorogenic peptide substrate, 1536-well | 0.37% of 220,000 active | purified calpain II, 30 min | inhibition, % at 16 µM;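 active means inhibition above about 50%, limit read from the data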
Each line names hits and unclear results; the compound was inactive in the other large screens. Rows were chosen to be rich in hits. Some 3.7% of all compounds tested hit in one or more screens of this group.

N#Cc1c(C(F)(F)F)cc(-c2cccc(Cl)c2)[nH]c1=O	Arbovirus inh 42.4 (no result: ROMK primary)
Cc1cccc(OC(=O)CCN2C(=O)C3C4C=CC(C5CC45)C3C2=O)c1C (stereo unspecified)	none
Cc1c(C(=O)NNc2c(Cl)cccc2Cl)n(C)oc1=O	none (no result: PKD1 inh, Arbovirus inh, ROMK primary)
Cc1c(NC(=O)c2noc3c2CCc2ccccc2-3)c(=O)n(-c2ccccc2)n1C	Cl transport mod -3.3 (no result: Mdm2 ligase inh, ROMK primary, m-calpain inh)
CCOc1ncnc2c1sc1nc(C)cc(C)c12	none (no result: PKD1 inh, Arbovirus inh)
Cc1ccc(-c2n[nH]c(=S)n2/N=C/c2cccs2)cc1	Cl transport mod 18.2 (no result: ROMK primary)
Cc1ccc(Nc2ncnc3c2nnn3Cc2ccccc2)cc1	none (no result: PKD1 inh, Arbovirus inh, ROMK primary)
CN(C)c1oc(-c2ccccc2Cl)nc1C#N	Mdm2 ligase inh 32.4 (no result: ROMK primary)
COC(=O)c1cc2c(C)c(C)c3ccccn3c-2c1C(=O)OC	none
CN1CCN(C(=S)Nc2cc([N+](=O)[O-])ccc2Cl)CC1	Mdm2 ligase inh 31 (no result: ROMK primary)
S=c1nc(C2CC2)[nH]c2ccccc12	Cl transport mod 32 (no result: ROMK primary)
COc1ccc(S(=O)(=O)N(CC(=O)NC(C)C)Cc2ccccc2)cc1	none (no result: Cl transport mod)
C=CCc1cccc(C2Nc3ccccc3C(=O)N2O)c1O (stereo unspecified)	Cl transport mod 13 (no result: ROMK primary)
O=[N+]([O-])c1ccccc1-n1cnc2ccccc21	none
CC1(C)CN(c2ccsc2C(=O)O)C1=O	none
COCCN1CCN(c2cc(-c3ccccc3)nc3cc(-c4cccc(F)c4)nn23)CC1	none (no result: Mdm2 ligase inh)
CC1=C(C(=O)Nc2cccnc2)C(c2ccc3c(c2)OCO3)C2=C(CCCC2=O)N1 (stereo unspecified)	none
O=C(Nc1nc2ccccc2s1)c1ccc(OCC2CCCO2)cc1 (stereo unspecified)	Arbovirus inh 31
COCCn1c(SC(C)C(=O)Nc2ncc(Cl)cc2Cl)nc2ccccc21 (stereo unspecified)	Arbovirus inh 30.6
CCNc1nc(Cl)nc(NNC(=O)C(C)Oc2ccccc2)n1 (stereo unspecified)	none (no result: ROMK primary)
O=C(O)c1cc(NN=Nc2ccc(Br)cc2)cc([N+](=O)[O-])c1	m-calpain inh 60.3 (no result: PKD1 inh, Arbovirus inh, ROMK primary)
COc1ccccc1NC(=O)N1CCc2[nH]c3ccc(Cl)cc3c2C1	none (no result: Cl transport mod, Mdm2 ligase inh, ROMK primary)
O=[N+]([O-])c1cc(/C=N\Nc2nc(-c3ccccc3)cs2)ccc1O	Arbovirus inh 48
Cc1nn(CC(=O)OCC(=O)NC(C)c2ccccc2)c(C)c1[N+](=O)[O-] (stereo unspecified)	none
O=C(NC(=S)Nc1ccccc1N1CCCC1)c1ccc([N+](=O)[O-])cc1	Cl transport mod 42
N#C/C(=C\c1ccc(-c2ccc(F)cc2)o1)C(=O)Nc1nc(-c2cccs2)cs1	none (no result: ROMK primary)
O=C(NCCN1CCOCC1)c1ccc2c(c1)N(Cc1ccccc1F)C(=O)c1ccccc1S2	none
O=C(CSc1nc(-c2ccccc2)nc2c1Cc1ccccc1O2)Nc1ccc(C(=O)O)cc1	Arbovirus inh 68
Cc1cc(C)c(NC(=S)NC(=O)c2ccc(-c3ccccc3)cc2)c(C)c1	Arbovirus inh 30 (no result: ROMK primary)
Cc1csc2ncnc(N3CCN(C(=O)Nc4ccc(OC(F)(F)F)cc4)CC3)c12	m-calpain inh 56.8 (no result: PKD1 inh, Arbovirus inh)
CNc1sc(C(=O)c2ccc(F)cc2)c(N)c1-c1nc2ccccc2s1	Cl transport mod 9.9 (no result: ROMK primary)
COCCN(C(=S)Nc1c(C)cc(C)cc1C)C(C)c1cccnc1 (stereo unspecified)	none
CC(C)(C)C1CCC(C(=O)OCC(=O)N2CCOCC2)CC1 (stereo unspecified)	none
CC(C)C(=O)Nc1cccc(C(=O)Nc2ccccc2C(=O)O)c1	none (no result: Cl transport mod)
CN(C)c1cc(C(F)(F)F)nc(-c2ccccn2)n1	Mdm2 ligase inh 31 (no result: Cl transport mod, ROMK primary)
CCc1cccc(C)c1NC(=O)CN(C)Cc1ccc(Br)cc1	Arbovirus inh 42
CCn1cc(SCC(=O)N2CCc3ccccc32)c2ccccc21	none (no result: ROMK primary)
Cc1ccc(-c2nc3cccnc3s2)cc1NS(=O)(=O)c1ccc2c(c1)OCCO2	none (no result: ROMK primary)
CCOC(=O)CSc1nc(C(C)C)nc2sc(C)c(C)c12	m-calpain inh 54
Cc1ccc(NC(=O)COC(=O)[C@H](C)N2C(=O)C3CC=CCC3C2=O)cc1S(=O)(=O)N(C)C (stereo partly specified)	none
COc1ccc(/C=C2\S/C(=N/S(=O)(=O)c3cccs3)NC2=O)cc1	none
O=C(Cn1nnc2ccccc21)OCC(=O)c1ccc(Cl)cc1	none (no result: PKD1 inh, Arbovirus inh, Mdm2 ligase inh, ROMK primary)
N#C/C(=C/c1ccc(-c2ccccc2)o1)c1nc(-c2cccs2)cs1	ROMK primary -5.3
O=C1C=C(Nc2ccc(O)cc2)C(=O)c2ccccc21	m-calpain inh 58.4 (no result: PKD1 inh, Arbovirus inh, ROMK primary)
N/C(Cc1cccs1)=N\OC(=O)COc1ccccc1	none (no result: Cl transport mod)
COc1ccc(NC(=O)c2ccc(COc3ccccc3OC)o2)cc1OC	none (no result: Mdm2 ligase inh, ROMK primary)
N#Cc1c(C(F)(F)F)cc(-c2ccc(Cl)cc2)[nH]c1=O	Arbovirus inh 42.5 (no result: ROMK primary)
CCOc1ccc(-c2nnc(-c3cccs3)o2)cc1OCC	none (no result: ROMK primary)
Cc1ccc(N2/C(=N/c3nc(C)cc(C)n3)NC(=O)CC2C(=O)O)cc1 (stereo unspecified)	none
CC1=CC2=NC(=O)/C(=C/c3cccs3)C(=N)N2O1	none (no result: PKD1 inh, Arbovirus inh, ROMK primary)
Cc1ccc(CNc2ccc(S(=O)(=O)N3CCOCC3)cc2[N+](=O)[O-])cc1	none (no result: ROMK primary)
Cc1sc2nc(C(C)C)nc(SCC(=O)NCc3ccco3)c2c1C	Cl transport mod 33 (no result: ROMK primary)
CCN(CC)S(=O)(=O)c1cc(NS(=O)(=O)c2ccccc2)ccc1C	m-calpain inh 56 (no result: ROMK primary)
CCN(c1ccccc1)S(=O)(=O)c1ccc(NC(=S)NC(=O)c2cccs2)cc1	Cl transport mod 16 (no result: ROMK primary)
Cc1cccc(OC(=O)n2c(=S)oc3cc(Cl)ccc32)c1	Cl transport mod 4.7 (no result: ROMK primary)
N#CC(C#N)=Cc1ccc(OCC(=O)N2CCOCC2)cc1	none (no result: ROMK primary)
CC(C)CCNC(=O)[C@H](CC(C)C)NC(=O)[C@H]1O[C@@H]1C(=O)O	m-calpain inh 100.0 (no result: Mdm2 ligase inh, ROMK primary)
CCN(CC)CCc1c(C)[nH]c(C(=O)OCc2ccccc2)c1C	m-calpain inh 58.0 (no result: Cl transport mod)
COc1cc(CNCCO)cc(Cl)c1OCc1ccc(Cl)cc1Cl	none
CC1CCC2C(=O)N(c3ccc(NC4CCN(Cc5ccccc5)CC4)c([N+](=O)[O-])c3)C(=O)C2C1 (stereo unspecified)	none (no result: ROMK primary)
N#CC1=C(SCC(=O)Nc2ccccc2)NC(=O)CC1c1ccc(O)cc1 (stereo unspecified)	Arbovirus inh 42 (no result: ROMK primary)
Cc1ccc(CN2CCNC(=O)C2CC(=O)NCC(F)(F)F)o1 (stereo unspecified)	none
Cc1c(C(=O)NC(=S)Nc2ccccc2N2CCCC2)cccc1[N+](=O)[O-]	Cl transport mod 13
